# Tested on: HeLa
# Experiment: Cytotoxicity against human HeLa cells assessed as reduction in cell viability incubated for 24 hrs by presto blue assay
# Assay type: functional, cell-based
# Method in brief: (§1)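 HeLa cells (ATCC CCL-2) were exposed to each compound at 100, 30, 10 and 1 µM for 24 h. Viability was read by PrestoBlue absorbance and normalized to a DMSO negative control; doxorubicin served as positive control. Data are mean and SEM. IC50 came from the percentage viability plotted against log concentration, with R squared reported.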
row,Structure (SMILES),IC50 [µM]
1,C(=N\CCN1CCCCC1)/c1c2ccccc2c(/C=N/CCN2CCCCC2)c2ccccc12,23.8
2,Cc1cnc(/N=C/c2c3ccccc3c(/C=N/c3ncc(C)s3)c3ccccc23)s1,20.5
3,C(=N\CCc1c[nH]c2ccccc12)/c1c2ccccc2c(/C=N/CCc2c[nH]c3ccccc23)c2ccccc12,30.6
4,C(=N\Cc1ccc2c(c1)OCO2)/c1c2ccccc2c(/C=N/Cc2ccc3c(c2)OCO3)c2ccccc12,18

# Tested on: HeLa
# Experiment: Cytotoxicity against human HeLa cells assessed as reduction in cell viability incubated for 24 hrs by MTT assay
# Assay type: functional, cell-based
row,Structure (SMILES),IC50 [µM]
1,CN(C)c1ccc(Nc2c3ccc(NC(=O)CCN4CCCC4)cc3nc3cc(NC(=O)CCN4CCCC4)ccc23)cc1,5.25

# Tested on: HeLa
# Experiment: Cytotoxicity against human HeLa cells
# Assay type: functional, cell-based
# Method in brief: as §1
row,Structure (SMILES),IC50 [µM]
1,CN1CCC[C@H]1CCNC(=O)c1cn2c3c(c(N4CCC(c5cnccn5)C4)c(F)cc3c1=O)Oc1cc3ccccc3cc1-2 (stereo partly specified) [QUARFLOXIN],4.44
2,CN(C)CCNC(=O)c1cccn2c(=O)c3cc4ccccc4cc3nc12,0.46
3,Cc1cnc(CNC(=O)c2c(=O)c3ccc(N4CCCN(C)CC4)nc3n3c2sc2ccccc23)cn1 [CX-5461],6.89
4,COc1cccc2c1C(=O)c1c(O)c3c(c(O)c1C2=O)C[C@@](O)(C(=O)CO)C[C@@H]3O[C@H]1C[C@H](N)[C@H](O)[C@H](C)O1 [DOXORUBICIN],0.374
5,Cc1cc2c3c([n+](C)c4ccc(F)cc4c3c1)-c1cc(F)ccc1N2C,0.2
6,COc1cccc2c1C(=O)c1c(O)c3c(c(O)c1C2=O)C[C@@](O)(C(=O)CO)C[C@@H]3O[C@H]1C[C@H](N2CCO[C@H](OC)C2)[C@H](O)[C@H](C)O1 [NEMORUBICIN],0.08
